This data set can be described thus: Toxicity liver stage against HepG2, at 10uM. The data set is classed as cell-based. Particulars: human, HepG2-A16-CD81EGFP cells; read-out: INHIBITION
Details: test concentration 10 uM, cell line HepG2-A16-CD81EGFP. The procedure, abridged:
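Uninfected HepG2-A16-CD81EGFP cells, 3 × 10^3 per well, 1536-well, plated on prespotted compound at 10 μM final, parasite-free screening media added to match infected plates; puromycin 10 μM positive, DMSO 0.5% negative; run in parallel with 48 h PbLuc assay at 37 °C, 5% CO2; viability by CellTiter-Glo luminescence, normalized to controls.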
For `N#Cc1c(-c2ccccc2)csc1N`, the cytotoxicity at 10 µM was determined as 2.42%.
For `c1ccc2c(c1)COC1(CCCC1)N2` the value was 10.4%.
For `Cc1noc([C@@H]2C[C@H](NC(=O)NC(C)C)CN2C)n1` the value was -10.1%; for `CC(C)CC1CC(=O)Nc2c1cnn2Cc1ccco1` (configuration not stated), -2.75%.
Under `Cc1cc(CN2CCC(CNS(=O)(=O)c3ccc(C)s3)CC2)c(C)o1` stands 3.39%; under `O=C(Nc1cccnc1)C1CCCN(c2cc(-n3cccn3)ncn2)C1` (configuration not stated), -5.36%; under `COc1cccc(CN2C[C@H]3CCNCC[C@H]3S2(=O)=O)c1`, -8.81%.
`c1csc(CN2C[C@H]3CCC[C@@]3(COCC3CCOCC3)C2)n1`: the cytotoxicity at 10 µM was -1.99%.
With `O=C(NC1CC1)C1CCN(c2nc3nc[nH]c(=O)c3s2)CC1`, the cytotoxicity at 10 µM is -6.5%.
For `CCn1nc(C)c2c1cnn2CC(=O)NC(C)c1cccc(OC)c1` (configuration not stated) the value was 25.8%; for `Cc1cc(=O)n(CC(=O)NCC2CCCO2)c(-c2ccc(F)cc2)n1` (configuration not stated), -10.8%.
Consider `CC(=O)N[C@@H]1CN(C(=O)CC2CC2)C[C@H]1O`, for which the cytotoxicity at 10 µM is -7.1%.
Under `CC(=O)N1CCC(c2cnc(-c3c(C)n[nH]c3C)cn2)CC1` stands -17.1%; under `C[C@H](NC(=O)C1CC1)c1nc2cc(-c3ccc(F)cc3)ncn2n1`, -23%.
Under `CC(C)(C)C(=O)N1CCCC(c2ncncc2-c2ccncc2)C1` (configuration not stated) stands 4.03%; under `COCC(=O)N1CCC(c2cc3n(n2)[C@@H](C(F)(F)F)C[C@@H](C)N3)CC1`, -26.5%; under `CCC(=O)N1CCC(Cc2cc(Nc3ncccn3)ncn2)CC1`, -4.05%.
For `CN1CCCC(CCCc2cccnc2)(C(N)=O)C1` (configuration not stated) the value was -7.86%.
As for `Cc1nc(Nc2ccccn2)cc(C2CCCN2Cc2ncc[nH]2)n1` (configuration not stated), the cytotoxicity at 10 µM is -3.11%.
For `CC(C)c1nccn1-c1cccc(C2CCCN(S(=O)(=O)N(C)C)C2)n1` (configuration not stated) the value was -3.11%.
`O=C(c1cnccn1)N1CCCC(c2cccc(-n3ccnc3)n2)C1` (configuration not stated): the cytotoxicity at 10 µM was -9.08%.
Under `O=C(c1ccc(Cl)cc1)N1CCn2c(nn(-c3ccncc3)c2=O)C1` stands 27.5%; under `CN(C(=O)CSc1ncc[nH]1)c1ccccc1`, 11.1%.
As for `COC(C)c1cccc(NCc2cccs2)c1` (configuration not stated), the cytotoxicity at 10 µM is -8.94%.
Turning to `COCCCN1Cc2cccc(NC(=O)c3ccccc3Cl)c2C1`, the cytotoxicity at 10 µM was -4.34%.
Take `O=C(c1ccc(-n2cccn2)nc1)N1CCC(c2ccc(O)cc2)CC1`: the cytotoxicity at 10 µM is 11.7%.
Under `Cc1ncc(CNC(CCO)C2CCCCC2)s1` (configuration not stated) stands -48.7%; under `Cc1nc(CNc2cccc(Cl)c2Cl)cs1`, 11.4%; under `COCCOCCNC(=O)c1ccc(N2CCC(C)=N2)cc1`, 7.42%.
For `N#Cc1cccc(-c2ncnn2CC2(O)CCCCC2)c1` the value was 8.83%; for `Cc1noc(CCCC(=O)N2CCCCC2CNS(C)(=O)=O)n1` (configuration not stated), -0.88%; for `Cn1cccc1CNCc1nnc2n1CCCC2C(F)(F)F` (configuration not stated), -7.53%.
Consider `O=C(CCc1ccncc1)N1CCc2cc(Cl)cc(Cl)c2C1`, for which the cytotoxicity at 10 µM is -24.3%.
For `CC(C)(C)n1ncc2c1CCCC2NCc1ccsc1` (configuration not stated) the value was 3.59%.
For `O=C(COc1cccc2c1CCC2=O)NCc1ccccc1Cl` the value was -3.46%; for `Cc1ncsc1CNCC(C)c1nc2ccccc2o1` (configuration not stated), 4.17%.
For `CCN1CCN(c2ccc(C(=O)NC(C)CCOC)cc2)CC1` (configuration not stated) the value was 8.7%; for `CCN1CCN(C(=O)NCc2cccc(-c3cnn(C)c3)c2)CC1`, -10%.
Turning to `Cc1nc(C)c(CCNc2ccc(S(N)(=O)=O)cc2C#N)s1`, the cytotoxicity at 10 µM is -62.2%.
For `COc1cccc(CC2CCCN2CCCO)c1` (configuration not stated) the value was -37.5%; for `CN(CC1CCN(CCO)CC1)CC(O)c1ccc(F)c(F)c1` (configuration not stated), -51.5%.
For `CCc1noc(CN(CC(=O)N2CCCCC2)c2ccc(C)cc2)n1` the value was -3.24%; for `COc1ccc(CN(C)C(=O)CCC(=O)c2cccs2)c(OC)c1OC`, -10.7%.
Take `Cc1cc(N2CCN(C(=O)c3cc(Cl)c[nH]3)CC2)nc(N)n1`: the cytotoxicity at 10 µM is -6.28%.
Under `N#CCSCCCN1CCCN(C(=O)c2ccccc2)CC1` stands -3.74%; under `C[C@@H]1CN(C(=O)[C@H]2CCCO2)C[C@]12CCN(c1ccsc1)C2=O`, -77.8%; under `O=C(c1ccncc1)N1CCc2ncnc(C3CCOC3)c2CC1` (configuration not stated), -73.2%.
For `COCC(=O)N1CCO[C@H]2[C@H](OC)CC[C@@H]21` the value was 6.61%; for `c1ccc(C[C@H]2CN(Cc3nccs3)CC[C@H]2OCC2CC2)cc1`, 5.27%.
For `O=C(CC1CC1)N1CCC2(CC1)CN(c1ncccn1)CCO2` the value was 1.49%; for `O=C(NCCn1cccc1)C(c1cccnc1)N1CCCC1` (configuration not stated), -54.5%; for `CCc1ccc(CN2CCN(c3ncc(Cl)cn3)CC2)nc1`, 8.45%.
In the case of `CC(C)[C@@H]1CN(Cc2ccsc2)C[C@H]1NS(=O)(=O)N(C)C`, the cytotoxicity at 10 µM was -23.5%.
Under `CN1CCN(c2cc(Sc3cccs3)nc(N)n2)CC1CCO` (configuration not stated) stands 1.31%; under `CNC(=O)C1CCN(c2nccc(CCC(F)(F)F)n2)C1` (configuration not stated), -11.4%.
For `O=C(Nc1ccc2scnc2c1)N1CCN([C@H]2CCCC[C@@H]2O)CC1` the value was -53.6%.
Under `O=C(C1CCCC1)N1CCC(Nc2ccncn2)CC1` stands -57.7%; under `CC(C)c1nnsc1CN1CCc2[nH]nc(-c3ccc(Cl)cc3)c2C1`, -10.3%.
For the compound `CNc1ccnc(NCCC(=O)Nc2ccccc2OC)n1`, the cytotoxicity at 10 µM was -1.62%.
For `CCn1ncnc1CN(CCOC)Cc1ccc(C)cc1` the value was -40.2%; for `COc1ccccc1-n1cc(CN2CCN(C)[C@@H]3CS(=O)(=O)C[C@@H]32)cn1`, 14.5%; for `CCCc1cc(CN(C)C2CCSCC2)n[nH]1`, -20.6%.
As for `CC(C)[C@@H]1CN(C(=O)C2(c3ccccc3)CC2)C[C@H]1C(=O)O`, the cytotoxicity at 10 µM amounted to 3.61%.
Under `CN1CCN(CCC(F)(F)C(F)F)CC12CCNC(=O)CC2` (configuration not stated) stands -39.7%; under `CCOCCn1c(=O)n(Cc2ccccc2F)c2cc(C(=O)O)cnc21`, -6.46%; under `COCCN1CCC(CN(CC2CCCO2)C(=O)CNC(C)=O)CC1` (configuration not stated), 1.48%.
For `CN1CC(c2ccccc2)CC2(CCN(Cc3ncc[nH]3)CC2)C1` (configuration not stated) the value was -1.21%.
Under `Cn1c(CN2CCOCC2)nnc1C1CCN(C(=O)C2CCCC2)CC1` stands -17.8%.
`CNC(=O)c1ccc(C2CN(C(=O)c3cncs3)CCO2)nc1` (configuration not stated): the cytotoxicity at 10 µM is -2.7%.
`c1ccc(Oc2ccc(CNCC3CNc4ccnn4C3)cn2)cc1` (configuration not stated): the cytotoxicity at 10 µM was -15.6%.
For `Clc1cccc(-c2nc(CNC3CCc4ncnn4C3)co2)c1` (configuration not stated) the value was 2.56%; for `Cc1nnc2n1CCN(C(=O)c1cc(C)n(-c3cccnc3)c1C)C2`, -6.63%; for `Cc1ccc(NC2CCN(C(=O)Cc3cccs3)CC2)nn1`, -6.8%.
For `Cc1noc(CN(Cc2cccs2)C2CCS(=O)(=O)C2)n1` (configuration not stated) the value was -3.21%; for `Cc1nn(C)c(N(C)C)c1CNCCC(=O)NC1CCCCC1`, -13.4%; for `Cc1ccccc1C1(CNC(=O)CCN2C(=O)CCC2=O)CC1`, -11.8%.
For `c1ccc(-n2cc(CN3CCCC3Cn3cncn3)nn2)cc1` (configuration not stated) the value was -0.0716%; for `O=C(c1ccccc1OC1CCCC1)N1CCCC(n2cncn2)C1` (configuration not stated), -0.0581%; for `COCc1ccccc1C(=O)N(C)Cc1ncc(C)c(OC)c1C`, -7.55%.
For `Cc1noc(C)c1CNC(=O)c1ccc(NC2CC2)nc1`, the cytotoxicity at 10 µM was -3.91%.
Under `CC(C)OCCC(=O)N(C)CCCc1cc(-c2ccccc2)no1` stands -15.3%; under `CC(=O)N(Cc1ncc(C(C)C)o1)C1CCN(CCn2cccn2)C1` (configuration not stated), -4.89%.
Under `Cc1ccccc1CNC(=O)CN1CCN(Cc2nccn2C)CC1` stands -5.75%; under `Cc1nc2c(c(NC(C)C)n1)CCN(Cc1cccnc1)CC2`, 6.4%; under `O=C(c1ccccc1-c1ccccc1)N1C[C@@H]2CNC[C@]2(C(=O)O)C1`, -0.265%.
Take `Cc1cccc(CN2CCc3[nH]nc(C(=O)N4CCNC(=O)C4)c3C2)n1`: the cytotoxicity at 10 µM was determined as 18.2%.
`O=C(NC1CC1)[C@H]1CC[C@@H]2[C@@H](CCN2c2ncc(F)cn2)O1`: the cytotoxicity at 10 µM was -1.65%.
Take `Cc1n[nH]cc1CNC1CCN(c2ccccc2)CC1`: the cytotoxicity at 10 µM was -52.2%.
Under `CC[C@@H]1N(CC2CCOCC2)CCC[C@]12CCC(=O)N2` stands 18.1%.
Under `Cc1ccc(C(=O)N2CCC3(CC2)CN(c2ccccn2)CCO3)cc1` stands -75.4%; under `O=C(NC1CC2(CCN(CCO)CC2)c2ccccc21)c1ccncc1` (configuration not stated), -9.54%; under `Cn1cc(CN2CCCC3(CCN(C(=O)c4cnccn4)C3)C2)cn1` (configuration not stated), -69.6%.
Under `CN(C)CCN1C(=O)CC[C@@H]2[C@H]1CCN2Cc1cccc(C#N)c1` stands -89.1%.
For `c1ccc(O[C@H]2CO[C@@]3(CCCN(Cc4nccs4)C3)C2)nc1`, the cytotoxicity at 10 µM was -71.3%.
For `Cc1nc(C2(O)CCCNCC2)sc1CCOc1ccccc1` (configuration not stated) the value was -28.5%; for `O=C(c1ccccc1)N1C[C@@H]2CCCO[C@@H]2[C@H](N2CCOCC2)C1`, -8.81%.
Under `CCN1CCc2c(sc3c2C(=O)NC(C=Cc2ccco2)N3)C1` (configuration not stated) stands -1.07%.

(Values after ChEMBL document CHEMBL4513216, “Probing the Open Global Health Chemical Diversity Library for Multistage-Active Starting Points for Next-Generation Antimalarials” (ACS Infect Dis, 2020).)
